Results published in ChEMBL document CHEMBL1136006, “New PET imaging agent for the serotonin transporter: [(18)F]ACF (2-[(2-amino-4-chloro-5-fluorophenyl)thio]-N,N-dimethyl-benzenmethanamine)” (J Med Chem, 2002).
The source made the active and inactive calls. No cut-off for these calls is given here.

Experiments:
[1] = molecular target: Sodium-dependent dopamine transporter (Rattus norvegicus, UniProt P23977); test: In vitro binding affinity in LLC-PK1 cells by Dopamine transporter binding assay by using [125I]IPT as a radioligand; format: cell-based
Method in brief: (§1)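 LLC-PK1 cell membrane homogenates overexpressing DAT or NET. Incubated with 0.4 nM [125I]IPT and 8–10 competitor concentrations (10^-10 to 10^-5 M) in 50 mM Tris-HCl pH 7.4, 120 mM NaCl, 0.1% BSA for 1 h at room temperature. Nonspecific binding defined with 10 μM CFT. Filtered, gamma-counted, nonlinear regression. Mean ± SEM of three determinations in duplicate.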

[2] = molecular target: T1, Sodium-dependent serotonin transporter (Rattus norvegicus, UniProt P31652); test: In vitro binding affinity in LLC-PK1 cells by SERT binding assay by using [125I]IDAM as a radioligand; format: cell-based
Method in brief: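 LLC-PK1 membrane homogenates overexpressing SERT. Incubated with 0.4 nM [125I]IDAM and 8–10 competitor concentrations (10^-10 to 10^-5 M) in 50 mM Tris-HCl pH 7.4, 120 mM NaCl, 0.1% BSA for 1 h at room temperature. Nonspecific binding defined with 1 μM IDAM. Filter-bound activity gamma-counted, nonlinear regression. Mean ± SEM, three determinations in duplicate.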

[3] = molecular target: T2, Sodium-dependent noradrenaline transporter (Homo sapiens, UniProt P23975); test: In vitro binding affinity in LLC-PK1 cells by Norepinephrine transporter binding assay by using [125I]-IPT as a radioligand; format: cell-based; method in brief: as §1
[4] = molecular target: T2, Sodium-dependent noradrenaline transporter; test: Selectivity for norepinephrine transporter
[5] = molecular target: Sodium-dependent dopamine transporter (Rattus norvegicus) (UniProt P23977); test: Selectivity for Dopamine transporter; No inhibition
[6] = molecular target: T1, Sodium-dependent serotonin transporter; test: Inhibition of 5-HT reuptake (SERT) in rat brain synaptosomes.; format: subcellular

Chain of Sodium-dependent dopamine transporter (P23977 whole entry): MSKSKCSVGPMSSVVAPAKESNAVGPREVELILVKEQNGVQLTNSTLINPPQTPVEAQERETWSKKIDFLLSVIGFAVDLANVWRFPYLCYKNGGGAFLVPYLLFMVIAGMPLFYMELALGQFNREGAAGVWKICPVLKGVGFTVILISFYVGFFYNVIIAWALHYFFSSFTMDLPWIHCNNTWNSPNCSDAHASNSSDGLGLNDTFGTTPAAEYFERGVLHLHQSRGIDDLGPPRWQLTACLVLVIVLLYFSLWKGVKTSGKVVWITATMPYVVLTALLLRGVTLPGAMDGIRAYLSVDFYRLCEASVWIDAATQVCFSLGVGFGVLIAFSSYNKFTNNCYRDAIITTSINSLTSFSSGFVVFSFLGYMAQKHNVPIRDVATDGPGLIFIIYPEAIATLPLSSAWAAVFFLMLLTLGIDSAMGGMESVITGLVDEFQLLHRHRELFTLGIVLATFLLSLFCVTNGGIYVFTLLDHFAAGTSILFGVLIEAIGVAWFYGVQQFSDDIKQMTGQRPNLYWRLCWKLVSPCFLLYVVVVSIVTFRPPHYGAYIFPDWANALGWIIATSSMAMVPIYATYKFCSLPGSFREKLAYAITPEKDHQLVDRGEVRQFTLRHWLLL
T2 sequence (P23975 whole entry, looked up): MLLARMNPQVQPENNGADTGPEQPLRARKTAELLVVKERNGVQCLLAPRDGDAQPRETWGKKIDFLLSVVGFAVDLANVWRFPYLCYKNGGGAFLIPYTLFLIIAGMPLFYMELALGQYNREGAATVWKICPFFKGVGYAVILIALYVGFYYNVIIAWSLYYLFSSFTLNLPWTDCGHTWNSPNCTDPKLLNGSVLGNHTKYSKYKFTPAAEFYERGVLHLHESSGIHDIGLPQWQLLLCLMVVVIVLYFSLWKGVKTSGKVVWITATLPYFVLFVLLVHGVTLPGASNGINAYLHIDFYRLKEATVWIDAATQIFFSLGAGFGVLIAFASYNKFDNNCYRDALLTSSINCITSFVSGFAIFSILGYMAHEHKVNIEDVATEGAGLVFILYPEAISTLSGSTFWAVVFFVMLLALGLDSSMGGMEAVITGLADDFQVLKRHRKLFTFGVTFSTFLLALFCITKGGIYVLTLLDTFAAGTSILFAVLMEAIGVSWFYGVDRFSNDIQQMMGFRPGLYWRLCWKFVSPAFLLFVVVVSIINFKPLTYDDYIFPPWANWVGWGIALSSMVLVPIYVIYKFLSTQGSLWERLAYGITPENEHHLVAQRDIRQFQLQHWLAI
T1 sequence (P31652 whole entry): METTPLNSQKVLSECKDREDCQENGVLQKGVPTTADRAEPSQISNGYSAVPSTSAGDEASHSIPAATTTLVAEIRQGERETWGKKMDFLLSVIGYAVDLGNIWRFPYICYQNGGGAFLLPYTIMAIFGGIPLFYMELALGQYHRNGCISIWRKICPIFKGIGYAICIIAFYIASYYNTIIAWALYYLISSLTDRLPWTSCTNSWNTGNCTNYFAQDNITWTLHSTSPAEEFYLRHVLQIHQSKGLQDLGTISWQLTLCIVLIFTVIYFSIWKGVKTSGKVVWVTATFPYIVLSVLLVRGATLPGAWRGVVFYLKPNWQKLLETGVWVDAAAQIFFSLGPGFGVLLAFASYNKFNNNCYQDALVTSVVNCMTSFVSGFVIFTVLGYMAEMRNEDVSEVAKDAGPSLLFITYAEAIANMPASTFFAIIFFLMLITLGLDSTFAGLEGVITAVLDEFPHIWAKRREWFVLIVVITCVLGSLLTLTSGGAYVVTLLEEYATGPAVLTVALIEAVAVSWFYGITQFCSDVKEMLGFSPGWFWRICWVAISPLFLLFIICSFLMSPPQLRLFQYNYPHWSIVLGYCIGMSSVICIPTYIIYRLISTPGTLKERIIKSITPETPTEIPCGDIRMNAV
Chain of Sodium-dependent dopamine transporter (Rattus norvegicus) (P23977 whole entry): as the sequence (P23977 whole entry) above

Ki [1] | Ki [2] | Ki [3] | Compound | further results
31900 nM | 4.16 nM | 2810 nM | CN(C)Cc1ccccc1Sc1cc(F)c(Cl)cc1[N+](=O)[O-] | –
3050 nM | 2.39 nM | 15000 nM | CN(C)C(=O)c1ccccc1Sc1cc(N)c(Cl)cc1[N+](=O)[O-] | –
699 nM | – | 699 nM | CN(C)Cc1ccccc1Sc1ccc(I)cc1N | –

Continued, compound first:

Compound | Ki [1] | Ki [2] | Ki [3] | further results
CN(C)Cc1ccccc1Sc1ccc(CF)cc1N | – | 1.1 nM | – | –
Cc1ccc(Sc2ccccc2CN(C)C)c(N)c1 | – | 1.1 nM | – | –
COc1ccc(Sc2ccccc2CN(C)C)c(N)c1 | – | 1.1 nM | – | –
CN(C)Cc1ccccc1Sc1ccc(Cl)cc1CO | – | – | – | Ki [4]: 55 nM; NI [5]: inactive; Ki [6]: 2.1 nM
